High-throughput results from PubChem BioAssay.
Sampled rows, rich in hits. Any-hit rate of the full collection: about 1.5%.
Runt-CBFb FRET = inhibitors of RUNX1 Runt–CBFb binding, primary screen, biochemical, FRET, Cerulean-Runt, Venus-CBFb, uHTS; AID 1496, 2009; Cerulean-Runt/Venus-CBFb FRET ratio 530/480, 1 h; Runt-related transcription factor 1 (Homo sapiens) + Core-binding factor subunit beta …; inhibition, % at 20 µM; actives 0.46% (n = 220,000);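 active = inhibition over about 50% at 20 µM in the single-dose screen, limit read from the data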
Target sequence (Q01196 whole entry, looked up): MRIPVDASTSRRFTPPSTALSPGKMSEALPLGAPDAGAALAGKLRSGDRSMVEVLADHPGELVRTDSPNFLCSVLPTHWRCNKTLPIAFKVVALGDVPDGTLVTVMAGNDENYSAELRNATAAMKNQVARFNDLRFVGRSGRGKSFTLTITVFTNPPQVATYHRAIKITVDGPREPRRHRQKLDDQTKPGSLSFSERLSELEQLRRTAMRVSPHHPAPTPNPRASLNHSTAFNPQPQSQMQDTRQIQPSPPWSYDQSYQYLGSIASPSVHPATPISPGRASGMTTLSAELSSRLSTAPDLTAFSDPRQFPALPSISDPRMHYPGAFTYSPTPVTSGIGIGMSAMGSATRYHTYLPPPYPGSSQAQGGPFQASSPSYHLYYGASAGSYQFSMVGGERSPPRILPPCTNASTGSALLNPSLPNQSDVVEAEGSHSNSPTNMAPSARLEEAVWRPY
Target sequence (Q13951 whole entry, looked up): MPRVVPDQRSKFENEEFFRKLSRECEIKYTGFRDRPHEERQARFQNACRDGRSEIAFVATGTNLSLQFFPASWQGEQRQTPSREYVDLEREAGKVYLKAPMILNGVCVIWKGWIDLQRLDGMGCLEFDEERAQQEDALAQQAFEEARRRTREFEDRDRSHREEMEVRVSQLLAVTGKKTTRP
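test system = Cerulean-tagged RUNX1 Runt domain (FRET donor) fusion protein | reagent = Venus-CBFb binding partner, 100 nM | incubation = protein complex preformed 1 h, compound exposure 1 h, room temperature, dark | detection = FRET fluorescence | read-out basis = loss of energy transfer signal | controls = 5 µM unlabeled CBFb as full-inhibition high control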
CaV13 ICDI inh = Primary screen for inhibitors of IQ motif and Ca2+-dependent inactivation inhibitor domain binding in CACNA1D, Förster resonance energy transfer in living cells, … | actives 0.098% (n = 340,000) | HEK cells, CFP/YFP FRET ICDI-IQ, plate reader, 10 min; percent FRET-ratio fall versus neutral wells | inhibition, % at 12.3 µM;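 active = mean replicate inhibition of at least 30% and at least 1% of replicates passing that level; inconclusive = only one of the two criteria is met; inactive = neither criterion is met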
Hck-Nef inh = inhibitors of Nef-activated human Hck kinase, primary screen, biochemical, Z-Lyte FRET, 384-well, Hck-YEEI. Tyrosine-protein kinase HCK (Homo sapiens), P08631. Recombinant Hck-YEEI plus Nef, Z-Lyte FRET kinase assay. inhibition, % at 20 µM. actives 0.68% (n = 220,000). AID 463187, 2010;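 active = Hck-Nef kinase inhibition above about 50%, limit read from the data; inactive = inhibition below that limit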
RanGTP-Imp inh = inhibitors of RanGTP-importin-beta interaction, primary screen, biochemical, FRET, CFP-Ran, YFP-importin-beta, homogeneous; Ran GTPase (GTP-bound) - importin-beta complex; cell-free CFP-Ran/YFP-importin-beta FRET ratio; inhibition, % (concentration not given with the values); actives 1.1% (n = 300,000); AID 2216, 2009;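 active = more than half of the replicate wells show a fall in the fluorescence ratio signal beyond about 16%, limit read from the data, passing the limit was not always enough; inconclusive = exactly half of the replicate wells pass the set limit; inactive = fewer than half of replicates pass the limit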
Runt-SMMHC FRET = inhibitors of RUNX1 Runt–CBFb-SMMHC binding, primary screen, biochemical, FRET, Cerulean-Runt, Venus-CBFb-SMMHC, uHTS; actives 0.74% (n = 220,000); inhibition, % at 20 µM; Runt-related transcription factor 1 (Homo sapiens) + Core-binding factor subunit beta …; Cerulean-Runt/Venus-CBFb-SMMHC FRET ratio 530/480, 1 h; AID 1434, 2008;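 active = mean inhibition across duplicate retests at 20 µM reaching about 50%, limit read from the data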;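 note: inhibitors lower the FRET ratio by blocking Runt binding to CBFb-SMMHC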
Runt-CBFb TRFRET = inhibitors of RUNX1 Runt–CBFb binding, biochemical, TR-FRET; shares compounds with Runt-CBFb FRET; TR-FRET RUNX1 Runt domain-CBFb binding; inhibition, % at 20 µM; actives 20% (n = 480); in the data active = inhibition above about 40%
YIC counter = YIC intramolecular FRET probe signal interference, dose response, counter-screen for RanGTP-importin-beta inhibitor project, biochemical, fluorescence FRET | shares compounds with RanGTP-Imp inh | Purified YIC probe, intramolecular FRET ratio YFP/CFP | IC50, µM | actives 40% (n = 1,000) | AID 435026, 2010;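 active = fitted half-maximal inhibitory concentration no more than tenfold above the top dose tested; inconclusive = flat fit with 30 to 70% activity, or poor fit; inactive = half-maximal concentration beyond tenfold above the top dose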
A number is an active result; 0 = inactive; ? = inconclusive; - = no result shown.

SMILES	Runt-CBFb FRET	CaV13 ICDI inh	Hck-Nef inh	RanGTP-Imp inh	Runt-SMMHC FRET	YIC counter	others
CC12OC1C1(O)CCCC1=CC2=O (centres undefined)	-	-	-	19.8	-	0
CCN(CC)c1ccc(/C=N/NC(=O)c2ccc3nc[nH]c3c2)c(O)c1	0	-	0	37.8	61.7	13.3
COc1ccc(C2C3=C(CC(C)(C)CC3=O)Nc3n[nH]c(C)c32)cc1 (centres undefined)	0	0	0	0	0	-
CCCn1c(=N)c(C(=O)NCc2ccc3c(c2)OCO3)cc2c(=O)n3cccc(C)c3nc21	71	0	0	40	99	15	Runt-CBFb TRFRET=0
Cc1ccc(-n2c(O)c(C=Nc3ccc4c(c3)OCO4)c3ccccc3c2=O)cc1C	0	0	0	19	0	28
Clc1ccc(/C=C/c2nc3ccccc3[nH]2)cc1	0	0	0	0	0	-
Cc1ccc2cc(C#N)c(N3CCN(C(=O)c4ccccc4)CC3)nc2c1	-	0	-	0	-	-
COc1ccc(CC(=O)Nc2sc3c(c2C(N)=O)CCCC3)cc1	-	0	-	0	-	-
COc1ccc(C(=O)c2cc3ccc(O)cc3oc2=O)cc1	88	0	0	48	88	15	Runt-CBFb TRFRET=0
CC(=O)c1cccc(NC(=O)c2ccc(Br)o2)c1	0	0	0	0	0	-
C[C@@H]1CCCCO[C@@H](CN(C)C(=O)CCC(F)(F)F)[C@@H](C)CN([C@@H](C)CO)C(=O)c2cc(NC(=O)CCC(F)(F)F)ccc2O1	-	-	-	-	-	0
CCOc1ccc(NC(=O)[C@H](Cc2ccccc2)NC(=O)C2CCNCC2)cc1	-	0	-	0	-	-
CCCCc1c(O)nc2ccccn2c1=O	0	0	0	0	0	-
N#C/C(=C\c1ccc(OCCN2CCOCC2)cc1)C(=O)Nc1ccccc1	-	0	-	0	-	-
O=C(c1ccc(Br)cc1)c1coc2ccc(O)cc12	-	0	-	0	-	-
Cc1ncc(CO)c(/C=N/NC(=O)c2cc(O)c(O)c(O)c2)c1O	57	-	0	0	51	-	Runt-CBFb TRFRET=66
COc1ccc(-c2nc3c(c(=O)c4ccccc4n3C)c(=O)n2Cc2ccccc2)cc1	53	0	0	0	0	-	Runt-CBFb TRFRET=61
CNCc1ccccc1Sc1cccc(O)c1	0	0	0	0	0	-
Clc1ccc(/C=C\c2nccc3c2[nH]c2ccccc23)cc1	0	0	0	28	0	8.6
CCCOC(=O)C1=C(C)NC2=C(C(=O)CC(C)(C)C2)C1c1ccc(N(C)C)cc1 (centres undefined)	0	0	0	0	0	-
Cc1ccc2nc(N3CCN(C(=O)c4cccs4)CC3)c(C#N)cc2c1	56	0	0	18	124	16	Runt-CBFb TRFRET=0
CC1CCCC(NC(=O)CN2C(=O)c3cccnc3Oc3ccc(Cl)cc32)C1C (centres undefined)	-	0	-	0	-	-
O=C(CCN1C(=O)COc2ccccc21)N1CCCCC1	0	0	0	23.7	0	0
CCCCCCNC(=O)C(C#N)c1nc2ccccc2nc1N1CCOCC1 (centres undefined)	0	-	0	0	0	-
O=C(Nc1cccc(N2C(=O)C=CC2=O)c1)c1cccs1	-	0	-	0	-	-
SMILES	Runt-CBFb FRET	CaV13 ICDI inh	Hck-Nef inh	RanGTP-Imp inh	Runt-SMMHC FRET	YIC counter	others
CCc1cc2c3c([nH]c2cc1S(=O)(=O)NCCCOC)CC(C)(C)CC3=O	-	0	-	0	-	-
O=C(NNc1c2ccccc2nc2ccccc12)C12CC3CC(CC(C3)C1)C2	0	0	0	24	0	0
O=C1/C(=C\c2ccco2)CCC/C1=C\c1ccco1	0	0	0	0	0	-
O=C(CSc1nc2ccccc2c(=O)n1-c1ccc(F)cc1)NC1CCS(=O)(=O)C1 (centres undefined)	-	0	-	-	-	-
COc1ccc(OC)c(Nc2c3ccccc3nc3ccccc23)c1	-	0	-	32	-	0
Cc1ccc(/C=C(\C#N)C(=O)NC(C)C)o1	0	0	0	0	0	-
COc1ccc(OCC(=O)NNc2c3ccccc3nc3ccccc23)cc1	0	0	0	27	0	0
Cc1cc(C)n2nc(SCc3cccc(F)c3)nc2n1	-	0	-	0	-	-
Cc1ccc(C)c(NC(=S)N(C)CCc2ccccn2)c1	0	0	0	25	0	0
COc1ccc2cc(-c3nc4ccccc4n3C)c(=O)oc2c1	60	0	0	44	127	11	Runt-CBFb TRFRET=0
Cc1ccc(C)c(NC(=O)COC(=O)c2ccc3c(c2)OCCO3)c1	-	0	-	-	-	-
Cc1ccc(S(=O)(=O)Cn2nnnc2C(C(C)C)N2CCC(O)CC2)cc1 (centres undefined)	-	0	-	0	-	-
O=C(O)c1ccc(-n2c(-c3cc(-c4ccco4)[nH]n3)n[nH]c2=S)cc1	53	0	0	?	0	-	Runt-CBFb TRFRET=81
Cn1c(=O)c(S(=O)C2CCCCC2)c(O)c2ccccc21 (centres undefined)	-	0	-	0	-	-
Cc1c(C#N)c(NC(=O)CCl)n(Cc2ccccc2)c1C	0	0	0	23.1	0	0
Cc1noc(C)c1NC(=O)Nc1ccc2c(c1)C(=O)N([C@H](C)CO)C[C@@H](C)[C@@H](CN(C)C(=O)Nc1c(C)noc1C)OCCCC[C@@H](C)O2	-	-	-	-	-	0
Cc1c(Cc2ccccc2)c(=O)oc2cc(O)ccc12	66	0	139	0	128	-	Runt-CBFb TRFRET=0
Cc1ccc(SC/C(O)=C(\C#N)c2nc3ccccc3s2)cc1	0	0	0	0	0	-
Cc1ccc(S(=O)(=O)CC(=O)Nc2cc(C)on2)cc1	-	0	-	0	-	-
Cc1c(CCC(=O)NCCCN2CCCC2=O)c(=O)oc2c(C)c(O)ccc12	-	-	-	33.1	-	16.3
COc1ccc(C2CC(c3cccc(C(F)(F)F)c3)=NN2c2ccc(S(N)(=O)=O)cc2)cc1 (centres undefined)	-	0	-	-	-	-
CCn1nc(NS(=O)(=O)c2ccccc2)c2cc3cc(C)ccc3nc21	-	0	-	0	-	-
CCc1ccc(C(O)c2ncc(-c3ccccc3F)[nH]2)cc1 (centres undefined)	-	0	-	-	-	-
CCCN(CCC)CCCNC(=O)c1cc2c(=O)[nH]c3ccccc3c2s1	-	0	-	0	-	-
